Assay results taken from ChEMBL document CHEMBL1128503 (J Med Chem, 1995).

How the values were obtained:
[1] = target: T1, Sodium-dependent dopamine transporter (Rattus norvegicus, UniProt P23977); experiment: Inhibition of [3H]dopamine […] to rat striatal synaptosome dopamine transporter; format: tissue-based, Brain
[2] = target: T1, Sodium-dependent dopamine transporter; experiment: Binding affinity towards dopamine transporter using [3H]-mazindol as radioligand in rat striatal membranes.; format: cell membranes
Summary of the method: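 Competition assay: test analogues displace [3H]mazindol binding in rat striatal membranes. This radioligand labels a single high-affinity, sodium-dependent cocaine site on the dopamine carrier.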

T1 sequence (P23977 whole entry): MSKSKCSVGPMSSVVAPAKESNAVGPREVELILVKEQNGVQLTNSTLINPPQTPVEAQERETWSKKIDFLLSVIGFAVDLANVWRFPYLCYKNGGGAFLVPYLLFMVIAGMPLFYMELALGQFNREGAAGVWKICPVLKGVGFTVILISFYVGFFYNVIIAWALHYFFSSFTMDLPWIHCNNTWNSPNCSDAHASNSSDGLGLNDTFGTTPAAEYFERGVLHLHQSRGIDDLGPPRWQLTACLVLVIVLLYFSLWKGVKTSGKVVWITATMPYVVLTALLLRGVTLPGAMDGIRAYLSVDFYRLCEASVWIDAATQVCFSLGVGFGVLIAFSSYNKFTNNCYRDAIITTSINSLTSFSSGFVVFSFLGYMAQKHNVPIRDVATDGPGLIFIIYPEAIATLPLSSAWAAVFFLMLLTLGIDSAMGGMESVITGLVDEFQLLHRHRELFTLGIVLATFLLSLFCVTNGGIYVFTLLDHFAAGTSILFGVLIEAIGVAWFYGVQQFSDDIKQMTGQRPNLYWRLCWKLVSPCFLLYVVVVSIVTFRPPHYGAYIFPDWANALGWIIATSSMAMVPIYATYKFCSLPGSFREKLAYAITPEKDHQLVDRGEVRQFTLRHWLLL

Compound	Ki [1]	Ki [2]
CN1C2CCC1[C@@H](CCc1ccccc1)[C@@H](c1ccc(Cl)cc1)C2 (stereo not given in full)	1.54 nM	1.46 nM
CN1C2CCC1[C@@H](/C=C\Cl)[C@@H](c1ccc(Cl)cc1)C2 (stereo not given in full)	0.88 nM	0.22 nM
CC[C@@H]1C2CCC(C[C@@H]1c1ccc(Cl)cc1)N2C (stereo not given in full)	2.35 nM	2.17 nM
C=C[C@@H]1C2CCC(C[C@@H]1c1ccc(Cl)cc1)N2C (stereo not given in full)	2.47 nM	0.59 nM
CN1C2CCC1[C@@H](/C=C/Cl)[C@@H](c1ccc(Cl)cc1)C2 (stereo not given in full)	1.13 nM	0.42 nM
CCC[C@@H]1C2CCC(C[C@@H]1c1ccc(Cl)cc1)N2C (stereo not given in full)	1.08 nM	0.94 nM
CCCCCC[C@@H]1C2CCC(C[C@@H]1c1ccc(Cl)cc1)N2C (stereo not given in full)	271 nM	156 nM
CCC[C@@H]1C2CCC(C[C@@H]1c1ccccc1)N2C (stereo not given in full)	1.61 nM	1.87 nM
CCCC[C@@H]1C2CCC(C[C@@H]1c1ccc(Cl)cc1)N2C (stereo not given in full)	0.84 nM	1.21 nM
COC(=O)C1C2CC[C@H](C[C@@H]1c1ccc(Cl)cc1)N2C (stereo not given in full)	2.85 nM	0.83 nM
